pEC50, pIC50: −log10 of the molar value.

The target in assay [1] is T1, P2Y purinoceptor 6 (Homo sapiens, UniProt Q15077). The experiment in a line: Agonist activity at human P2Y6R expressed in 1321N1 cells assessed as calcium mobilization at 3 uM measured by microplate reader method relative to control. It is filed as functional, cell-based. The gist of the method:
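Human P2Y6R stably expressed in 1321N1 astrocytoma cells; fluorescence-based (FLIPR) Ca2+ mobilization read-out; agonist tested at a single 3 µM concentration and expressed as % activation.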

The target in assay [2] is T1, P2Y purinoceptor 6. Briefly: Agonist activity at human P2Y6R expressed in 1321N1 cells assessed as calcium mobilization measured by microplate reader method. It is filed as functional, cell-based.
Assay [3] addresses T2, 5'-nucleotidase (Rattus norvegicus, UniProt P21588).
T2 sequence (P21588 whole entry): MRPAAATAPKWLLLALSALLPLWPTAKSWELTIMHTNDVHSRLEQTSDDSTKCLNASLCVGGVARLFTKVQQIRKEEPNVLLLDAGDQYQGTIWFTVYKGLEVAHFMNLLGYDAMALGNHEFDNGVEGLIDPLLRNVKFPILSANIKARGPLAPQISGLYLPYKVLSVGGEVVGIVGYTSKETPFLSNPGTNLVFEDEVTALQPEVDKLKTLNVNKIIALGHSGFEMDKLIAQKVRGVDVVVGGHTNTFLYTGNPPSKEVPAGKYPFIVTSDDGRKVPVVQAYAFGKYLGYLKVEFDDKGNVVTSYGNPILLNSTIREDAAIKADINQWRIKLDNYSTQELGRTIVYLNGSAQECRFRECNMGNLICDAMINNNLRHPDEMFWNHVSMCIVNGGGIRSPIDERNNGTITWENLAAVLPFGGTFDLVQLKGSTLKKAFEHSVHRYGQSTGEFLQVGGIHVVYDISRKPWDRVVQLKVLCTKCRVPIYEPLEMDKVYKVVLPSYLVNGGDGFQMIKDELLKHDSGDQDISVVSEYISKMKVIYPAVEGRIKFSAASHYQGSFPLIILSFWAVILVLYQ
Briefly: Inhibition of rat CD73 using [3H]-AMP as substrate by radiometric assay.

For assay [4], the target named is D(3) dopamine receptor (Homo sapiens) (UniProt P35462). Briefly: Displacement of [3H]-N-methylspiperone from dopamine D3 receptor (unknown origin) at 10 uM relative to control.
Assay [5] addresses T3, P2Y purinoceptor 14 (Homo sapiens, UniProt Q15391).
T3 sequence (Q15391 whole entry): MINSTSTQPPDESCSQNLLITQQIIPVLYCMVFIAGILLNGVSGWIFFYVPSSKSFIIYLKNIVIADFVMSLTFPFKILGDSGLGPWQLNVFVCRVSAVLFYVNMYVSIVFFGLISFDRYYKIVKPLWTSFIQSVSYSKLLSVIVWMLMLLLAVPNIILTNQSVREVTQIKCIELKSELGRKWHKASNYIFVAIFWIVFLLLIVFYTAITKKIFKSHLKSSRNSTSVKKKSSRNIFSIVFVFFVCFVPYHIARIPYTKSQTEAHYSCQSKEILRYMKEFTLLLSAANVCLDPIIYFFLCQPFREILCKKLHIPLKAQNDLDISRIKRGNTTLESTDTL
Briefly: Binding affinity to human P2Y14 expressed in CHO cells. In kind it is cell-based. The procedure, abridged: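 Whole CHO cells stably expressing human P2Y14R; a fluorescent antagonist serves as tracer and binding is read by flow cytometry; IC50 from inhibition of tracer binding.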

Assay [6] deals with T1, P2Y purinoceptor 6. The experiment in a line: Agonist activity at human P2Y6R expressed in 1321N1 cells by PLC assay. As to conditions: dose 3.0 µM, time 30.0 min.
Assay [7] addresses T1, P2Y purinoceptor 6. Briefly: Agonist activity at human P2Y6R expressed in 1321N1 cells assessed as calcium mobilization measured by FLIPR method. It is filed as functional, cell-based.
The target of assay [8] is T3, P2Y purinoceptor 14. Briefly: Agonist activity at human P2Y14 expressed in CHO cells.
The species entered for assay [9] is Homo sapiens. The experiment in a line: Selectivity ratio of IC50 for human P2Y14 expressed in CHO cells to EC50 for human P2Y6R expressed in 1321N1 cells. In kind it is cell-based. The procedure, abridged: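 The ratio divides the hP2Y14R IC50 by the hP2Y6R EC50. The IC50 comes from flow-cytometric displacement of a fluorescent antagonist tracer in whole hP2Y14R-CHO cells.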

The target of assay [10] is Sigma non-opioid intracellular receptor 1 (Homo sapiens) (UniProt Q99720). The experiment in a line: Displacement of [3H]-Pentazocine from sigma-1 receptor (unknown origin) at 10 uM relative to control.
Sigma non-opioid intracellular receptor 1 (Homo sapiens), sequence (Q99720 whole entry): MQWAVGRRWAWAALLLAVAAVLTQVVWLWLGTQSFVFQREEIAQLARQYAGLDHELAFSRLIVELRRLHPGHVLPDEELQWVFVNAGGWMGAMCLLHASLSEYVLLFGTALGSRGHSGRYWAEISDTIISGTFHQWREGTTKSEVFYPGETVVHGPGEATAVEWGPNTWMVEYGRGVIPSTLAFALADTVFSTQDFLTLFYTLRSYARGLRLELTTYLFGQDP

T1 sequence (Q15077 whole entry): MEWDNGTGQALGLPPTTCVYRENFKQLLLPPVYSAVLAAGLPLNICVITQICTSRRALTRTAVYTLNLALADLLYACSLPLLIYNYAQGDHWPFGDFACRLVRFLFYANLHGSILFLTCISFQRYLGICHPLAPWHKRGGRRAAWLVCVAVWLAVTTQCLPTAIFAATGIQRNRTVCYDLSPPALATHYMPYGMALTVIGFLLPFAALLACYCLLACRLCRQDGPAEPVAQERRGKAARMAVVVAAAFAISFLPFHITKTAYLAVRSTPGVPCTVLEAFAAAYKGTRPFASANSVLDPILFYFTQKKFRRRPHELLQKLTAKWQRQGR
D(3) dopamine receptor (Homo sapiens), sequence (P35462 whole entry): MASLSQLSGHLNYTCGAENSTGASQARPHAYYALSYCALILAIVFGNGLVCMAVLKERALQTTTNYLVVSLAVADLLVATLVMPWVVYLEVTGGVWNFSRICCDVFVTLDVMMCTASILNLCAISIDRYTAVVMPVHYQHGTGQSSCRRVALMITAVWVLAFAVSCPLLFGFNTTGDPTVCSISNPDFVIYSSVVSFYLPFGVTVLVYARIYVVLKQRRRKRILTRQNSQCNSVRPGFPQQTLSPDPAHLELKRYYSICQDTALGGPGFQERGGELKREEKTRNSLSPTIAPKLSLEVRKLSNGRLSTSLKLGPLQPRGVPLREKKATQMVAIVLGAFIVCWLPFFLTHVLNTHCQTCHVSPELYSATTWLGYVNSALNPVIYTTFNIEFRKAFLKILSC

As for `CCn1c(=O)n([C@@H]2O[C@H](COP(=O)(O)CP(=O)(O)O)[C@@H](O)[C@H]2O)cc/c1=N/OCc1ccccc1`, in assay [1], the Activity worked out at 5.7%.

Take `O=c1ccn([C@@H]2O[C@H](COP(=O)(O)CP(=O)(O)O)[C@@H](O)[C@H]2O)c(=O)n1Cc1ccccc1`: the Activity in [1] stood at 5.3%.

With `CO/N=c1/ccn([C@@H]2O[C@H](COP(=O)(O)OP(=O)(O)O)[C@@H](O)[C@H]2O)c(=O)[nH]1`, the pEC50 in [2] is 6.31.

In the case of `CCCn1c(=O)ccn([C@@H]2O[C@H](COP(=O)(O)CP(=O)(O)O)[C@@H](O)[C@H]2O)c1=O`, the Activity in assay [1] was found to be 2.7%.

As for `CCn1c(=O)ccn([C@@H]2O[C@H](COP(=O)(O)CP(=O)(O)O)[C@@H](O)[C@H]2O)c1=O`, the Activity in assay [1] came out at 3.5%.

With `O=c1ccn([C@@H]2O[C@H](COP(=O)(O)CP(=O)(O)O)[C@@H](O)[C@@H]2O)c(=O)[nH]1`, the Activity in assay [1] worked out at 2.4%.

On to `O=c1cnn([C@@H]2O[C@H](COP(=O)(O)CP(=O)(O)O)[C@@H](O)[C@H]2O)c(=O)[nH]1`, for which, in assay [1], the Activity was found to be 5.2%.

Take `Nc1nc(=O)n([C@@H]2O[C@H](COP(=O)(O)CP(=O)(O)O)[C@@H](O)[C@H]2O)cc1F`: the Activity in assay [1] was 5.7%.

In assay [3], `CO/N=c1/ccn([C@@H]2O[C@H](COP(=O)(O)CP(=O)(O)O)[C@@H](O)[C@H]2O)c(=O)[nH]1` had a pIC50 of 6.59.

On to `O=c1[nH]c(=O)n([C@@H]2O[C@H](COP(=O)(O)CP(=O)(O)O)[C@@H](O)[C@H]2O)cc1F`, for which the negative logarithm of the IC50 (pIC50) in assay [3] is less than 6.00.

Regarding `COC(=O)c1ccc(CO/N=c2/ccn([C@@H]3O[C@H](COP(=O)(O)CP(=O)(O)O)[C@@H](O)[C@H]3O)c(=O)[nH]2)cc1`, in assay [2], the pEC50 was 5.78. The compound also returned an inhibition in assay [4] of 85%.

Regarding `O=c1[nH]/c(=N\OCc2ccc(C(F)(F)F)cc2)ccn1[C@@H]1O[C@H](COP(=O)(O)CP(=O)(O)O)[C@@H](O)[C@H]1O`, the negative logarithm of the IC50 (pIC50) in assay [5] was less than 4.00; in assay [3], 7.52.

Turning to `O=c1ccn([C@@H]2O[C@H](COP(=O)(O)CP(=O)(O)O)[C@@H](O)[C@H]2O)c(=S)[nH]1`, a half-maximal effect in assay [6] (EC50) was put at 1.99 µM.

On to `Nc1nc(=O)n([C@@H]2O[C@H](COP(=O)(O)CP(=O)(O)O)[C@@H](O)[C@H]2O)cc1I`, for which the Activity in assay [1] turned out to be 3.4%.

For `O=c1[nH]c(=O)n([C@@H]2O[C@H](COP(=O)(O)CP(=O)(O)O)[C@@H](O)[C@H]2O)cc1Cl`, in assay [5], the pIC50 was 4.78.

`O=c1[nH]/c(=N\OCc2cccc(Cl)c2)ccn1[C@@H]1O[C@H](COP(=O)(O)CP(=O)(O)O)[C@@H](O)[C@H]1O`: the pIC50 in assay [5] was less than 4.00. Also, the negative logarithm of the EC50 (pEC50) in [2] and in assay [7] was 5.84 each time.

Turning to `Cn1c(=O)n([C@@H]2O[C@H](COP(=O)(O)CP(=O)(O)O)[C@@H](O)[C@H]2O)cc/c1=N/OCc1ccccc1`, the Activity in [1] was 3.6%.

On to `Cc1cn([C@@H]2O[C@H](COP(=O)(O)CP(=O)(O)O)[C@@H](O)[C@H]2O)c(=O)nc1N`, for which, in assay [1], the Activity came out at 3%.

Regarding `O=c1[nH]c(=O)n([C@@H]2O[C@H](COP(=O)(O)CP(=O)(O)O)[C@@H](O)[C@H]2O)cc1I`, the pEC50 in assay [2] is 7.31. The compound also showed a negative logarithm of the IC50 (pIC50) in [3] of 6.79.

Compound `O=c1ccn([C@@H]2O[C@H](COP(=O)(O)CP(=O)(O)O)[C@@H](O)[C@H]2O)c(=O)[nH]1` showed a negative-log EC50 (pEC50) in assay [8] of 7.96. The pIC50 in assay [3] is 5.74. In assay [6], this compound yielded an EC50 of 0.339 µM.

Consider `Cc1cn([C@@H]2O[C@H](COP(=O)(O)CP(=O)(O)O)[C@@H](O)[C@H]2O)c(=O)[nH]/c1=N/OCc1ccccc1`, for which the pIC50 in assay [3] is 6.49.

On to `O=c1[nH]c(=O)n([C@@H]2O[C@H](COP(=O)(O)CP(=O)(O)O)[C@@H](O)[C@H]2O)cc1Br`, for which, in assay [2], the pEC50 was 6.98.

On to `O=c1[nH]/c(=N\OCc2ccccc2)ccn1[C@@H]1O[C@H](COP(=O)(O)CP(=O)(O)O)[C@@H](O)[C@H]1O`, for which the pIC50 in assay [3] was 6.95.

On to `O=c1[nH]/c(=N\OCc2ccc(Cl)cc2)ccn1[C@@H]1O[C@H](COP(=O)(O)CP(=O)(O)O)[C@@H](O)[C@H]1O`, for which the pIC50 in assay [5] was less than 4.00.

For the compound `O=c1[nH]/c(=N\OCc2ccccc2)ccn1[C@@H]1O[C@H](COP(=O)(O)OP(=O)(O)O)[C@@H](O)[C@H]1O`, the negative logarithm of the EC50 (pEC50) in assay [2] is 6.10.

For `O=c1[nH]/c(=N/OCc2ccccc2)c(F)cn1[C@@H]1O[C@H](COP(=O)(O)CP(=O)(O)O)[C@@H](O)[C@H]1O`, the negative logarithm of the IC50 (pIC50) is 4.67 in assay [5] and 7.07 in assay [3]. The pEC50 in assay [2] and in [7] was 6.26 in each case. In addition, in [9], the Ratio IC50/EC50 is 39.

Turning to `O=c1[nH]/c(=N\OCc2ccc(S(F)(F)(F)(F)F)cc2)ccn1[C@@H]1O[C@H](COP(=O)(O)CP(=O)(O)O)[C@@H](O)[C@H]1O`, in [2], the pEC50 was 5.80. Also, the inhibition in assay [10] amounted to 59%.

For the origin of these results see ChEMBL document CHEMBL4819144, “Structure-activity relationships of pyrimidine nucleotides containing a 5'-α,β-methylene diphosphonate at the P2Y6 receptor” (Bioorg Med Chem Lett, 2021).
